{"source": "ChEMBL document CHEMBL1124173", "about": "“Enantiomers of 7-(2,3-epoxypropoxy)actinomycin D as dual-action DNA-acting antitumor agents” (J Med Chem, 1988)", "key": {"Mus musculus [1]": {"tested_on": "Mus musculus", "test": "Antitumor activity measured as % increase in life span, for ip administration of compound and ip inoculation of B16 melanoma.", "type": "functional", "how_it_was_run": "(§1)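 B16 brei (tumor weight/Hank's balanced salt solution 1:5, 0.2 mL) implanted sc or ip into groups of nine BDF1 mice on day 0. Drug given iv on day 1 (sc tumor) or ip on days 1, 5 and 9 (ip tumor), in 0.1 mL 5% v/v Me2SO-saline. Read-out is median survival time and %ILS versus untreated controls, excluding sixty-day survivors.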"}, "Mus musculus [2]": {"organism": "Mus musculus", "test": "Antitumor activity measured as optimal dose, against C26 colon carcinoma.", "type": "functional", "how_it_was_run": "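Primary colon C26 carcinoma cells (trypan blue excluding, 2.5 × 10^5 cells/mouse) implanted in CDF1 mice on day 0. Drug given ip on days 1, 5 and 9 in 0.1 mL 5% v/v Me2SO-saline. Optimal dose in […]; %ILS and 60-day survivors scored.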"}, "Mus musculus [3]": {"tested_on": "Mus musculus", "test": "Antitumor activity measured as median survival time, for iv administration and sc inoculation of B16 melanoma."}, "Mus musculus [4]": {"organism": "Mus musculus", "test": "Antitumor activity measured as % increase in life span, against C26 colon carcinoma.", "type": "functional", "how_it_was_run": "(§2)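 C26 primary colon carcinoma cells (trypan blue excluding, 2.5 × 10^5 cells/mouse) implanted in CDF1 mice on day 0. Drug given ip on days 1, 5 and 9 in 0.1 mL 5% v/v Me2SO-saline at optimal dose. Read-out is median survival time; %ILS is drug-treated over control, excluding survivors. Sixty-day survivors are counted.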"}, "Mus musculus [5]": {"organism": "Mus musculus", "test": "Antitumor activity measured as median survival time, against C26 colon carcinoma.", "type": "functional", "how_it_was_run": "as §2"}, "Mus musculus [6]": {"tested_on": "Mus musculus", "test": "Antitumor activity measured as % increase in life span, for iv administration of compound and sc inoculation of B16 melanoma."}, "Mus musculus [7]": {"tested_on": "Mus musculus", "test": "Antitumor activity measured as median survival time, for ip administration and ip inoculation of B16 melanoma.", "type": "functional", "how_it_was_run": "as §1"}, "L1210 [8]": {"tested_on": "L1210", "test": "Inhibition of synthesis of [methyl-14C] thymidine into DNA, in L1210 cells.", "type": "functional, cell-based, Mus musculus", "conditions": "Mus musculus, L1210", "how_it_was_run": "(§3)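 Actively growing L1210 cells in vitro. Incorporation of [5-3H]uridine into RNA, or [methyl-14C]thymidine into DNA, compared with untreated cells. IC50 is micromolar drug concentration giving 50% reduction in incorporation rate.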"}, "[9]": {"test": "ratio of DNA to compound bound entirely by covalent bonding to DNA base.", "type": "functional", "how_it_was_run": "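[3H]Drug and purified calf thymus DNA dialyzed at 37 °C in Tris HCl buffer; complex twice ethanol-precipitated to remove unbound drug. Molar DNA/drug ratio calculated from drug bound only covalently to DNA bases.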"}, "[10]": {"test": "Molar ratio of DNA to total amount of compound that is bound both intercalatively and covalently to calf thymus DNA helix", "type": "functional", "how_it_was_run": "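[3H]Drug and purified calf thymus DNA dialyzed at 37 °C in Tris HCl pH 7.4 (20 mM per footnote; 25 mM in methods). Equilibrated complex precipitated twice with ethanol to remove unbound drug. Molar DNA/drug ratio based on total bound drug, intercalative plus covalent.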"}, "L1210 [11]": {"tested_on": "L1210", "test": "Inhibition of synthesis of [5-3H]-uridine into RNA in L1210 cells.", "type": "functional, cell-based, Mus musculus", "conditions": "l1210", "how_it_was_run": "as §3"}}}
{"smiles": "COc1cccc2c1C(=O)c1c(O)c3c(c(O)c1C2=O)C[C@@](O)(C(=O)CO)C[C@@H]3O[C@H]1C[C@H](N)[C@H](O)[C@H](C)O1", "note": "[DOXORUBICIN]", "values": [{"measurement": "ILS", "setting": "Mus musculus [1]", "result": 224, "unit": "%"}, {"measurement": "Dose", "setting": "Mus musculus [2]", "result": 2.5, "unit": "mg/kg"}, {"measurement": "MST", "setting": "Mus musculus [3]", "result": 59, "unit": "days"}, {"measurement": "ILS", "setting": "Mus musculus [4]", "result": 118, "unit": "%"}, {"measurement": "MST", "setting": "Mus musculus [5]", "result": 48, "unit": "days"}, {"measurement": "ILS", "setting": "Mus musculus [6]", "result": 79, "unit": "%"}, {"measurement": "MST", "setting": "Mus musculus [7]", "result": 60, "unit": "days"}]}
{"smiles": "Cc1c2oc3c(C)c(OC[C@H]4CO4)cc(C(=O)N[C@@H]4C(=O)N[C@H](C(C)C)C(=O)N5CCC[C@H]5C(=O)N(C)CC(=O)N(C)[C@@H](C(C)C)C(=O)O[C@@H]4C)c3nc-2c(C(=O)N[C@@H]2C(=O)N[C@H](C(C)C)C(=O)N3CCC[C@H]3C(=O)N(C)CC(=O)N(C)[C@@H](C(C)C)C(=O)O[C@@H]2C)c(N)c1=O", "values": [{"measurement": "IC50", "setting": "L1210 [8]", "result": 60, "unit": "nM"}]}
{"smiles": "Cc1c2oc3c(C)c(OCC4CO4)cc(C(=O)N[C@@H]4C(=O)N[C@@H](C(C)C)C(=O)N5CCC[C@H]5C(=O)N(C)CC(=O)N(C)[C@@H](C(C)C)C(=O)O[C@H]4C)c3nc-2c(C(=O)N[C@@H]2C(=O)N[C@@H](C(C)C)C(=O)N3CCC[C@H]3C(=O)N(C)CC(=O)N(C)[C@@H](C(C)C)C(=O)O[C@H]2C)c(N)c1=O", "note": "(stereo in doubt)", "values": [{"measurement": "Ratio", "setting": "[9]", "result": 520}, {"measurement": "Ratio", "setting": "[10]", "result": 32}]}
{"smiles": "Cc1c2oc3c(C)c(OCC4CO4)cc(C(=O)N[C@@H]4C(=O)N[C@H](C(C)C)C(=O)N5CCC[C@H]5C(=O)N(C)CC(=O)N(C)[C@@H](C(C)C)C(=O)O[C@@H]4C)c3nc-2c(C(=O)N[C@@H]2C(=O)N[C@H](C(C)C)C(=O)N3CCC[C@H]3C(=O)N(C)CC(=O)N(C)[C@@H](C(C)C)C(=O)O[C@@H]2C)c(N)c1=O", "note": "(stereo in doubt; 3b)", "values": [{"measurement": "IC50", "setting": "L1210 [11]", "result": 24, "unit": "nM"}, {"measurement": "IC50", "setting": "L1210 [8]", "result": 80, "unit": "nM"}]}
{"smiles": "Cc1c2oc3c(C)c(OC[C@H]4CO4)cc(C(=O)N[C@@H]4C(=O)N[C@@H](C(C)C)C(=O)N5CCC[C@H]5C(=O)N(C)CC(=O)N(C)[C@@H](C(C)C)C(=O)O[C@H]4C)c3nc-2c(C(=O)N[C@@H]2C(=O)N[C@@H](C(C)C)C(=O)N3CCC[C@H]3C(=O)N(C)CC(=O)N(C)[C@@H](C(C)C)C(=O)O[C@H]2C)c(N)c1=O", "values": [{"measurement": "Ratio", "setting": "[9]", "result": 500}, {"measurement": "Ratio", "setting": "[10]", "result": 30}]}
